In ChEMBL document CHEMBL1122026, “Antiestrogenic properties of substituted benz[a]anthracene-3,9-diols” (1982) one finds Inhibition and Ka data, which are given here for 7 molecules.

SMILES strings stand for the structures.

Assay [1] is filed under the species Rattus norvegicus. Put plainly: Antiestrogenic potency was measured by inhibition of estrus in ovariectomized rats treated with 17-beta-estradiol at a dose of 5 mg. The class given is functional. The gist of the method: (§1)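 Ovariectomized rats were given 17β-estradiol together with the test compound. Vaginal smears were taken 32 h later; rats with cornified epithelial cells in the smear were scored as in estrus. The 32 h time point was chosen from smears taken at 0, 8, 24, 32, 48, 56 and 72 h. Read-out: percentage of rats in estrus, and its inhibition.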

The species entered for assay [2] is Rattus norvegicus. As to the kind of experiment: Affinity constant was measured by inhibition of estrus in ovariectomized rats treated with 17-beta-estradiol at a dose of 5 mg. The class given is functional, organism-based.
For assay [3], the species on record is Rattus norvegicus. Put plainly: Affinity constant was measured by inhibition of estrus in ovariectomized rats treated with 17-beta-estradiol. The class given is functional, organism-based.
For assay [4], the species on record is Rattus norvegicus. As to the kind of experiment: Antiestrogenic potency was measured by inhibition of estrus in ovariectomized rats treated with 17-beta-estradiol at a dose of 0.5 mg. Format: functional. The gist of the method:
as §1

Usually Inhibition stands for how much of the control response was suppressed.

The molecule `Oc1ccc2cc3c(ccc4cc(O)ccc43)cc2c1` showed an Inhibition in the assay filed under Rattus norvegicus [1] of 12%. In the assay listed under Rattus norvegicus [2], this molecule returned a Ka of 3e+07 M⁻¹.
The like results for `Cc1c2cc(O)ccc2cc2c1ccc1cc(O)ccc12` were, in that order, 22% and 1.8e+09 M⁻¹.
`C[C@]12CC[C@@H]3c4ccc(O)cc4CC[C@H]3[C@@H]1C[C@@H](O)[C@@H]2O` gave a Ka in the assay filed under Rattus norvegicus [3] of 7e+09 M⁻¹.
In turn, `COc1ccc2c(c1)CCC(c1ccccc1)=C2c1ccc(OCCN2CCCC2)cc1` [NAFOXIDINE] yielded an Inhibition in the assay listed under Rattus norvegicus [4] of 44%.
For the molecule `CC(=O)Oc1ccc2c(ccc3c(C)c4cc(OC(C)=O)ccc4c(C)c32)c1`, in the assay listed under Rattus norvegicus [1], the Inhibition is listed as 67%.
Take `Cc1c2cc(O)ccc2c(C)c2c1ccc1cc(O)ccc12`: the Inhibition in the assay listed under Rattus norvegicus [1] turned out to be 74%; in the assay listed under Rattus norvegicus [4] it was 44%. In addition, the Ka in the assay filed under Rattus norvegicus [2] came to 1.7e+08 M⁻¹.
Molecule `Cc1c2ccc(O)cc2cc2ccc3cc(O)ccc3c12` returned an Inhibition in the assay listed under Rattus norvegicus [1] of 44%. The same molecule gave a Ka in the assay filed under Rattus norvegicus [2] of 4.3e+07 M⁻¹.
